Experimental data as given in ChEMBL document CHEMBL1926547, “Structure based drug design, synthesis and evaluation of 4-(benzyloxy)-1-phenylbut-2-yn-1-ol derivatives as 5-lipoxygenase inhibitors” (Eur J Med Chem, 2012).
Calls of active or inactive are those of the source. The calls are words filed in the database; no cut-off is given here.

Key:
[1] = target: T1, Polyunsaturated fatty acid 5-lipoxygenase (Homo sapiens, UniProt P09917); assay: Inhibition of 5-LOX assessed as decrease in oxygen concentration using arachidonic acid as substrate by polarigraphic method with Clark's oxygen electrode
T1 sequence (P09917 whole entry): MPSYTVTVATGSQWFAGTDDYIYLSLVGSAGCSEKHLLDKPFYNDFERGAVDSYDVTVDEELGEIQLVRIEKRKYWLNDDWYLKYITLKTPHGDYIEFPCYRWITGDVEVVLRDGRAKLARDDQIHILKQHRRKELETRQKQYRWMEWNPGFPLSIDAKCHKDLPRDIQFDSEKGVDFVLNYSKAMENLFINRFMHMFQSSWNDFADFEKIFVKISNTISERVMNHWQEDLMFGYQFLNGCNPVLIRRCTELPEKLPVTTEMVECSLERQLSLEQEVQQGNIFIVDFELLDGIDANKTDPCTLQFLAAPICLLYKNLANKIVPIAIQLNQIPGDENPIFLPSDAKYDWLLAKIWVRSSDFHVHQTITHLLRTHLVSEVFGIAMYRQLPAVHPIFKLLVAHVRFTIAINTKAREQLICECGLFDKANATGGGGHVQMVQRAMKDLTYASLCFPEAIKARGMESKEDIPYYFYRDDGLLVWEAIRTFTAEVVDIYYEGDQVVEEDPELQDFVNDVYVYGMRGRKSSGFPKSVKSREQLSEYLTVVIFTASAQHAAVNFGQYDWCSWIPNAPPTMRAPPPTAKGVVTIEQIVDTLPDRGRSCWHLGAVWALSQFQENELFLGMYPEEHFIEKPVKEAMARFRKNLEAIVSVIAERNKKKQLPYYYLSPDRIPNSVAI
Outline: (§1)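 Purified 5-LOX, activity measured polarographically by Clark oxygen electrode as rate of O2 decrease. Enzyme in 100 mM phosphate pH 6.3, 3 mL final, with compound (DMSO stocks, various concentrations); reaction started with arachidonic acid 133 μM, 25 °C; maximal slope used. IC50 from concentration–inhibition curve; each assay repeated thrice.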

[2] = target: T2, Polyunsaturated fatty acid 5-lipoxygenase (Homo sapiens) (UniProt P09917); assay: Irreversible inhibition of 5-LOX assessed as decrease in oxygen concentration using arachidonic acid as substrate measured after dilution by polarigraphic method with Clark's oxygen electrode
T2 sequence (whole entry): T1 sequence (P09917 whole entry)

COLO 205 = assay: Growth inhibition of human COLO205 cells after 48 hrs by MTT assay; type: functional; settings: COLO 205, 48 h
Outline: (§2)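 Cells kept in RPMI-1640 + 10% heat-inactivated FBS, penicillin/streptomycin, 2 mM glutamine, 37 °C 5% CO2; seeded 5×10^3/well the day before, washed with PBS, fresh medium. Compounds 0.1–100 μM, 48 h; MTT 4 h at 37 °C, formazan dissolved in DMSO, OD 570 nm. GI50 from dose-survival curves; three experiments in triplicate.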

MDA-MB-231 = assay: Growth inhibition of human MDA-MB-231 cells after 48 hrs by MTT assay; type: functional; settings: MDA-MB-231, 48 h; outline: as §2
[3] = target: T2, Polyunsaturated fatty acid 5-lipoxygenase (Homo sapiens); assay: Inhibition of 5-LOX assessed as decrease in oxygen concentration using arachidonic acid as substrate by polarigraphic method with Clark's oxygen electrode in presence of 0.1 mg/mL BSA
Outline: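 Oxygen-electrode 5-LOX assay (phosphate pH 6.3, 25 °C) with enzyme pre-incubated with BSA 0.1 mg/mL plus compound before starting with arachidonic acid 133 μM; reduced inhibition taken as sign of non-specific binding. AA-861 control.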

HepG2 = assay: Growth inhibition of human HepG2 cells after 48 hrs by MTT assay; type: functional; settings: HepG2, 48 h; outline: as §2
HaCaT = assay: Cytotoxicity against human HaCaT cells at up to 100 uM after 48 hrs by MTT assay; type: cell-based; outline: as §2
[4] = target: T2, Polyunsaturated fatty acid 5-lipoxygenase (Homo sapiens); assay: Irreversible inhibition of 5-LOX assessed as decrease in oxygen concentration using arachidonic acid as substrate at 10-fold increased enzyme concentration pre-incubated for 5 mins before substrate addition by polarigraphic method with Clark's oxygen electrode
Outline: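 Oxygen-electrode 5-LOX assay run with 10-fold excess enzyme: enzyme and compound incubated 5 min, then reaction initiated with arachidonic acid 133 μM; AA-861 control.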

Mus musculus [5] = assay: Antiinflammatory activity against LPS-induced inflammation in BALB/c mouse acute lung injury model assessed as reduction in inflammatory cells infiltration at 50 mg/kg, ip administered 1 hr prior to LPS challenge measured after 12 hrs by hematoxylin and eosin staining based light microscopy; type: functional, organism-based; parameters: dose 50 mg/kg
Outline: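 Male BALB/c mice (20–25 g, 6/group, fasted 8 h) anesthetized with ketamine/xylazine; LPS 25 μg (1 mg/kg) intratracheal in 50 μL PBS; test agent 50 mg/kg ip 1 h before; PBS vehicle controls. At 12 h right lungs inflated, fixed in 10% buffered formaldehyde, paraffin-embedded, H&E stained; infiltration and wall thickening judged by light microscopy.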

Mus musculus [6] = assay: Antiinflammatory activity against LPS-induced inflammation in BALB/c mouse acute lung injury model assessed as reduction in protein level in bronchoalveolar lavage fluid at 50 mg/kg, ip administered 1 hr prior to LPS challenge measured after 12 hrs by Bradford assay; type: functional, organism-based; parameters: dose 50 mg/kg
Outline: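 Mouse LPS lung-injury model as described (BALB/c males, intratracheal LPS 1 mg/kg, compound 50 mg/kg ip 1 h beforehand). BAL fluid collected 12 h post-challenge, centrifuged 3000 rpm 10 min at 4 °C; supernatant stored −70 °C; protein by Bradford, expressed as mg/mL BALF. Six mice per group.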

Mus musculus [7] = assay: Antiinflammatory activity against LPS-induced inflammation in BALB/c mouse acute lung injury model assessed as reduction in alveolar wall thickening at 50 mg/kg, ip administered 1 hr prior to LPS challenge measured after 12 hrs by hematoxylin and eosin staining based light microscopy
Mus musculus [8] = assay: Antiinflammatory activity against LPS-induced inflammation in BALB/c mouse acute lung injury model assessed as reduction in wet/dry ratio of lung at 50 mg/kg, ip administered 1 hr prior to LPS challenge measured after 12 hrs; type: functional, organism-based; parameters: dose 50 mg/kg
Outline: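 In BALB/c males given intratracheal LPS (1 mg/kg) after ip dosing at 50 mg/kg 1 h earlier, left lungs excised at 12 h, rinsed thrice in PBS, blotted, weighed, oven-dried at 72 °C for 36–48 h and reweighed; wet/dry ratio indicates edema. Six mice per group.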

Mus musculus [9] = assay: Antiinflammatory activity against LPS-induced inflammation in BALB/c mouse acute lung injury model assessed as reduction in macrophage count in bronchoalveolar lavage fluid at 50 mg/kg, ip administered 1 hr prior to LPS challenge measured after 12 hrs by Wright-Giemsa staining based hemocytometry; type: functional, organism-based; parameters: dose 50 mg/kg
Outline: (§3)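 Male BALB/c mice (20–25 g, 6/group), intratracheal LPS 1 mg/kg in PBS under ketamine/xylazine, compound 50 mg/kg ip 1 h prior. At 12 h, lavage three times with 0.5 mL PBS via tracheal cannula; pellet resuspended; total cells by hemocytometer; differentials from ≥200 cells on Wright–Giemsa smear. Mean ± SEM, unpaired t-test.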

Mus musculus [10] = assay: Antiinflammatory activity against LPS-induced inflammation in BALB/c mouse acute lung injury model assessed as reduction in neutrophil count in bronchoalveolar lavage fluid at 50 mg/kg, ip administered 1 hr prior to LPS challenge measured after 12 hrs by Wright-Giemsa staining based hemocytometry; type: functional, organism-based; parameters: dose 50 mg/kg; outline: as §3
Mus musculus [11] = assay: Antiinflammatory activity against LPS-induced inflammation in BALB/c mouse acute lung injury model assessed as reduction in total cell count bronchoalveolar lavage fluid at 50 mg/kg, ip administered 1 hr prior to LPS challenge measured after 12 hrs by Wright-Giemsa staining based hemocytometry; type: functional, organism-based; parameters: dose 50 mg/kg; outline: as §3
[12] = target: T1, Polyunsaturated fatty acid 5-lipoxygenase; assay: Inhibition of 5-LOX; outline: as §1

COc1ccc(C(O)C#CCOCc2ccc(SC)cc2)cc1 (stereo not given)
IC50 [1]: > 100 µM

CSc1ccc(COCC#CC(O)c2ccc(F)cc2)cc1 (stereo not given)
inhibition [2]: Active
GI50 (COLO 205): 22 µM
GI50 (MDA-MB-231): 20 µM
IC50 [1]: 12 µM
fold change (FC) [3]: 1
GI50 (HepG2): 31 µM
Activity (HaCaT): Non-toxic
inhibition [4]: Active

CSc1ccc(COCC#CC(O)c2ccc(C#N)cc2)cc1 (stereo not given)
GI50 (COLO 205): 71 µM
GI50 (MDA-MB-231): 62 µM
IC50 [1]: 41 µM
GI50 (HepG2): 54 µM

CC1=C(C)C(=O)C(CCCCC#CCCCC#CCO)=C(C)C1=O [DOCEBENONE]
IC50 [1]: 1.7 µM

CSc1ccc(COCC#CC(O)c2cccc([N+](=O)[O-])c2)cc1 (stereo not given)
GI50 (COLO 205): 71 µM
GI50 (MDA-MB-231): 62 µM
IC50 [1]: 62 µM
GI50 (HepG2): 54 µM

COc1ccc(C(O)C#CCOCc2ccc(SC)cc2)cc1OC (stereo not given)
IC50 [1]: 80 µM

COc1ccc(C(O)C#CCOCc2ccc(SC)cc2)c(OC)c1OC (stereo not given)
IC50 [1]: 72 µM

COc1cc(C(O)C#CCOCc2ccc(SC)cc2)cc(OC)c1OC (stereo not given)
GI50 (COLO 205): 100 µM
GI50 (MDA-MB-231): 100 µM
IC50 [1]: 80 µM
GI50 (HepG2): 100 µM

OC(C#CCOCc1ccccc1)c1ccccc1 (stereo not given)
IC50 [1]: > 100 µM

CCCCCC(O)C#CCOCc1ccc(SC)cc1 (stereo not given)
IC50 [1]: > 100 µM

COc1cccc(C(O)C#CCOCc2ccc(SC)cc2)c1OC (stereo not given)
IC50 [1]: 69 µM

Cc1ccc(-c2cc(C(F)(F)F)nn2-c2ccc(S(N)(=O)=O)cc2)cc1
inhibition (Mus musculus [5]): Active
inhibition (Mus musculus [6]): Active
inhibition (Mus musculus [7]): Active
Activity (Mus musculus [8]): Active
inhibition (Mus musculus [9]): Active
inhibition (Mus musculus [10]): Active
inhibition (Mus musculus [11]): Active

CCCC(O)C#CCOCc1ccccc1 (stereo not given)
IC50 [12]: 760 µM

CSc1ccc(COCC#CC(O)c2ccc(C(C)C)cc2)cc1 (stereo not given)
inhibition [2]: Active
inhibition (Mus musculus [5]): Active
inhibition (Mus musculus [6]): Active
GI50 (COLO 205): 12 µM
inhibition (Mus musculus [7]): Active
Activity (Mus musculus [8]): Active
GI50 (MDA-MB-231): 15 µM
IC50 [1]: 8 µM
inhibition (Mus musculus [9]): Active
fold change (FC) [3]: 1
GI50 (HepG2): 22 µM
Activity (HaCaT): Non-toxic
inhibition [4]: Active
inhibition (Mus musculus [10]): Active
inhibition (Mus musculus [11]): Active
